Measured values: ChEMBL document CHEMBL1649284 (Antimicrob Agents Chemother, 2009)
Numbered stars: 1 amine (or outer) side, 2 acyl side, 3 side chain; on linkers, the order of the positions; unused ones are H or OH. Bridge positions count the residues as written; N and C are the ends. Square brackets hold non-standard residues; d marks the D form. Peptide text beside a SMILES is read from it. * marks the point of attachment. pTerphenylCO(4''-OnC5H11) = CCCCCOc1ccc(-c2ccc(-c3ccc(C(=O)*)cc3)cc2)cc1; Orn(4R-OH,5R-OH) = O=C([C@H](C[C@@H](O)[C@@H](O)N[*:3])N[*:1])[*:2]; hTyr(3S-OH,4S-OH) = N[C@H](C(=O)O)[C@H](O)[C@@H](O)c1ccc(O)cc1; Pro(3S-OH,4S-Me) = C[C@H]1CN[C@H](C(=O)O)[C@H]1O; Hyp = O=C(O)[C@@H]1C[C@@H](O)CN1

How the values were obtained:
[1] = Cmax in healthy human at 200 mg, iv on day 1 as 200 mins infusion followed by maintenance dose of 100 mg every 24 hrs on days 2 and 3 as 100 mins infusions; type: ADME, organism-based; design: dose 200 mg, route intravenous; details: in vivo
Summary of the method: (§1)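 Duplicate blood draws at 0 h, 100 min (end of infusion), and 2, 4, 8, 12, 24 h after the day-3 dose start. Plasma measured by HPLC-MS/MS (range 50.0–20,000 ng/ml). Noncompartmental analysis, per participant; AUC0-τ by linear-log trapezoidal rule, τ = 24 h.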

[2] = Tmax in healthy human at 200 mg, iv on day 1 as 200 mins infusion followed by maintenance dose of 100 mg every 24 hrs on days 2 and 3 as 100 mins infusions; type: ADME, organism-based; details: in vivo; summary of the method: as §1
[3] = tested on: Homo sapiens; assay: AUC (0 to t) in healthy human at 200 mg, iv on day 1 as 200 mins infusion followed by maintenance dose of 100 mg every 24 hrs on days 2 and 3 as 100 mins infusions; type: ADME, organism-based, Plasma; details: in vivo; summary of the method: as §1
[4] = Volume of distribution at steady state in healthy human at 200 mg, iv on day 1 as 200 mins infusion followed by maintenance dose of 100 mg every 24 hrs on days 2 and 3 as 100 mins infusions; type: ADME, organism-based; details: in vivo, read-out: Vdss; summary of the method: as §1
[5] = tested on: Homo sapiens; assay: Total body clearance in healthy human at 200 mg, iv on day 1 as 200 mins infusion followed by maintenance dose of 100 mg every 24 hrs on days 2 and 3 as 100 mins infusions; type: ADME, organism-based; details: in vivo; summary of the method: as §1
[6] = Elimination half life in healthy human at 200 mg, iv on day 1 as 200 mins infusion followed by maintenance dose of 100 mg every 24 hrs on days 2 and 3 as 100 mins infusions; type: ADME, organism-based; details: in vivo, read-out: beta t1/2 (converted)
[7] = Drug level healthy human plasma at 200 mg, iv on day 1 as 200 mins infusion followed by maintenance dose of 100 mg every 24 hrs on days 2 and 3 as 100 mins infusions after 4 hrs of last dose; type: ADME, organism-based; details: read-out: Drug uptake
[8] = Drug level healthy human plasma at 200 mg, iv on day 1 as 200 mins infusion followed by maintenance dose of 100 mg every 24 hrs on days 2 and 3 as 100 mins infusions after 8 hrs of last dose; type: ADME, organism-based; details: read-out: Drug uptake
[9] = Drug level healthy human plasma at 200 mg, iv on day 1 as 200 mins infusion followed by maintenance dose of 100 mg every 24 hrs on days 2 and 3 as 100 mins infusions after 12 hrs of last dose; type: ADME, organism-based; details: read-out: Drug uptake
[10] = Drug level healthy human plasma at 200 mg, iv on day 1 as 200 mins infusion followed by maintenance dose of 100 mg every 24 hrs on days 2 and 3 as 100 mins infusions after 24 hrs of last dose; type: ADME, organism-based; details: read-out: Drug uptake
[11] = Drug level healthy human epithelial lining fluid at 200 mg, iv on day 1 as 200 mins infusion followed by maintenance dose of 100 mg every 24 hrs on days 2 and 3 as 100 mins infusions after 4 hrs of last dose; type: ADME, organism-based; details: read-out: Drug uptake
Summary of the method: (§2)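 Single bronchoscopy with BAL in healthy adults (5 per time point) after the third co-dose, following 6 h fasting. Supernatant (400 × g, 4°C, 10 min) mixed 1:1 with methanol. Both drugs measured by HPLC-MS/MS with saline surrogate-matrix calibrators. ELF volume estimated by urea dilution, with urea in BAL and simultaneous serum measured colorimetrically. Total drug reported.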

[12] = Drug level healthy human epithelial lining fluid at 200 mg, iv on day 1 as 200 mins infusion followed by maintenance dose of 100 mg every 24 hrs on days 2 and 3 as 100 mins infusions after 8 hrs of last dose; type: ADME, organism-based; details: read-out: Drug uptake; summary of the method: as §2
[13] = Drug level healthy human epithelial lining fluid at 200 mg, iv on day 1 as 200 mins infusion followed by maintenance dose of 100 mg every 24 hrs on days 2 and 3 as 100 mins infusions after 12 hrs of last dose; type: ADME, organism-based; details: read-out: Drug uptake; summary of the method: as §2
[14] = Drug level healthy human epithelial lining fluid at 200 mg, iv on day 1 as 200 mins infusion followed by maintenance dose of 100 mg every 24 hrs on days 2 and 3 as 100 mins infusions after 24 hrs of last dose; type: ADME, organism-based; details: read-out: Drug uptake; summary of the method: as §2
[15] = Drug level healthy human alveolar macrophage at 200 mg, iv on day 1 as 200 mins infusion followed by maintenance dose of 100 mg every 24 hrs on days 2 and 3 as 100 mins infusions after 4 hrs of last dose; type: ADME, organism-based; details: alveolar macrophages, read-out: Drug uptake
Summary of the method: (§3)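 Single bronchoscopy with BAL in healthy adults (5 per time point) after the third co-dose, following 6 h fasting and lidocaine anaesthesia. BAL centrifuged at 400 × g, 4°C, 10 min. Cell pellet lysed in 0.9% NaCl/methanol (1:1). Both drugs measured by HPLC-MS/MS against saline surrogate-matrix standards. AM concentration calculated from manual cell counts and a mean AM volume of 2.42 μl/10^6 cells. Total drug reported.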

[16] = Drug level healthy human alveolar macrophage at 200 mg, iv on day 1 as 200 mins infusion followed by maintenance dose of 100 mg every 24 hrs on days 2 and 3 as 100 mins infusions after 8 hrs of last dose; type: ADME, organism-based; details: alveolar macrophages, read-out: Drug uptake; summary of the method: as §3
[17] = Drug level healthy human alveolar macrophage at 200 mg, iv on day 1 as 200 mins infusion followed by maintenance dose of 100 mg every 24 hrs on days 2 and 3 as 100 mins infusions after 12 hrs of last dose; type: ADME, organism-based; details: alveolar macrophages, read-out: Drug uptake; summary of the method: as §3
[18] = Drug level healthy human alveolar macrophage at 200 mg, iv on day 1 as 200 mins infusion followed by maintenance dose of 100 mg every 24 hrs on days 2 and 3 as 100 mins infusions after 24 hrs of last dose; type: ADME, organism-based; details: alveolar macrophages, read-out: Drug uptake; summary of the method: as §3
[19] = Cmax in healthy human at 6 mg/kg, iv for every 12 hrs on day 1 as 120 mins infusions followed by maintenance dose of 4 mg/kg every 12 hrs on day 2 and single 4 mg/kg dose on day 3 as 100 mins infusions; type: ADME, organism-based; design: dose 6 mg/kg, route intravenous; details: in vivo
Summary of the method: (§4)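 Dose by actual body weight, rounded to nearest mg. Duplicate plasma samples at 0 h, 100 min, and 2, 4, 8, 12, 24 h after the day-3 dose start. HPLC-MS/MS (range 10.0–5,000 ng/ml). Noncompartmental analysis per participant; AUC0-τ by linear-log trapezoidal rule, τ = 12 h.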

[20] = Tmax in healthy human at 6 mg/kg, iv for every 12 hrs on day 1 as 120 mins infusions followed by maintenance dose of 4 mg/kg every 12 hrs on day 2 and single 4 mg/kg dose on day 3 as 100 mins infusions; type: ADME, organism-based; details: in vivo; summary of the method: as §4
[21] = AUC (0 to t) in healthy human at 6 mg/kg, iv for every 12 hrs on day 1 as 120 mins infusions followed by maintenance dose of 4 mg/kg every 12 hrs on day 2 and single 4 mg/kg dose on day 3 as 100 mins infusions; type: ADME, organism-based; details: plasma; summary of the method: as §4
[22] = Volume of distribution at steady state in healthy human at 6 mg/kg, iv for every 12 hrs on day 1 as 120 mins infusions followed by maintenance dose of 4 mg/kg every 12 hrs on day 2 and single 4 mg/kg dose on day 3 as 100 mins infusions; type: ADME, organism-based; details: in vivo, read-out: Vdss; summary of the method: as §4
[23] = Elimination half life in healthy human at 6 mg/kg, iv for every 12 hrs on day 1 as 120 mins infusions followed by maintenance dose of 4 mg/kg every 12 hrs on day 2 and single 4 mg/kg dose on day 3 as 100 mins infusions; type: ADME, organism-based; details: in vivo, read-out: beta t1/2 (converted)
[24] = Drug level healthy human plasma at 6 mg/kg, iv for every 12 hrs on day 1 as 120 mins infusions followed by maintenance dose of 4 mg/kg every 12 hrs on day 2 and single 4 mg/kg dose on day 3 as 100 mins infusions after 4 hrs of last dose; type: ADME, organism-based; details: read-out: Drug uptake
[25] = Drug level healthy human plasma at 6 mg/kg, iv for every 12 hrs on day 1 as 120 mins infusions followed by maintenance dose of 4 mg/kg every 12 hrs on day 2 and single 4 mg/kg dose on day 3 as 100 mins infusions after 8 hrs of last dose; type: ADME, organism-based; details: read-out: Drug uptake
[26] = Drug level healthy human plasma at 6 mg/kg, iv for every 12 hrs on day 1 as 120 mins infusions followed by maintenance dose of 4 mg/kg every 12 hrs on day 2 and single 4 mg/kg dose on day 3 as 100 mins infusions after 12 hrs of last dose; type: ADME, organism-based; details: read-out: Drug uptake
[27] = Drug level in healthy human epithelial lining fluid at 6 mg/kg, iv for every 12 hrs on day 1 as 120 mins infusions followed by maintenance dose of 4 mg/kg every 12 hrs on day 2 and single 4 mg/kg dose on day 3 as 100 mins infusions after 4 hrs of last dose; type: ADME, organism-based; details: read-out: Drug uptake; summary of the method: as §2
[28] = Drug level in healthy human epithelial lining fluid at 6 mg/kg, iv for every 12 hrs on day 1 as 120 mins infusions followed by maintenance dose of 4 mg/kg every 12 hrs on day 2 and single 4 mg/kg dose on day 3 as 100 mins infusions after 8 hrs of last dose; type: ADME, organism-based; details: read-out: Drug uptake; summary of the method: as §2
[29] = Drug level in healthy human epithelial lining fluid at 6 mg/kg, iv for every 12 hrs on day 1 as 120 mins infusions followed by maintenance dose of 4 mg/kg every 12 hrs on day 2 and single 4 mg/kg dose on day 3 as 100 mins infusions after 12 hrs of last dose; type: ADME, organism-based; details: read-out: Drug uptake; summary of the method: as §2
[30] = Drug level in healthy human alveolar macrophage at 6 mg/kg, iv for every 12 hrs on day 1 as 120 mins infusions followed by maintenance dose of 4 mg/kg every 12 hrs on day 2 and single 4 mg/kg dose on day 3 as 100 mins infusions after 4 hrs of last dose; type: ADME, organism-based; details: alveolar macrophages, read-out: Drug uptake; summary of the method: as §3
[31] = Drug level in healthy human alveolar macrophage at 6 mg/kg, iv for every 12 hrs on day 1 as 120 mins infusions followed by maintenance dose of 4 mg/kg every 12 hrs on day 2 and single 4 mg/kg dose on day 3 as 100 mins infusions after 8 hrs of last dose; type: ADME, organism-based; details: alveolar macrophages, read-out: Drug uptake; summary of the method: as §3
[32] = Drug level in healthy human alveolar macrophage at 6 mg/kg, iv for every 12 hrs on day 1 as 120 mins infusions followed by maintenance dose of 4 mg/kg every 12 hrs on day 2 and single 4 mg/kg dose on day 3 as 100 mins infusions after 12 hrs of last dose; type: ADME, organism-based; details: alveolar macrophages, read-out: Drug uptake; summary of the method: as §3

CCCCCOc1ccc(-c2ccc(-c3ccc(C(=O)N[C@H]4C[C@@H](O)[C@@H](O)NC(=O)[C@@H]5[C@@H](O)[C@@H](C)CN5C(=O)[C@H]([C@@H](C)O)NC(=O)[C@H]([C@H](O)[C@@H](O)c5ccc(O)cc5)NC(=O)[C@@H]5C[C@@H](O)CN5C(=O)[C@H]([C@@H](C)O)NC4=O)cc3)cc2)cc1 [ANIDULAFUNGIN] ({pTerphenylCO(4''-OnC5H11)}-[Orn(4R-OH,5R-OH)]T[Hyp][hTyr(3S-OH,4S-OH)]T[Pro(3S-OH,4S-Me)]; lactam 1-C)
Cmax [1]: 6600 ng/mL
Tmax [2]: 1.9 h
AUC [3]: 101000 ng·h/mL
Vd [4]: 30.8 L
clearance [5]: 17.1 mL/min
half-life [6]: 20.8 h
concentration at 4 h [7]: 6000 ng/mL
concentration at 8 h [8]: 5100 ng/mL
concentration at 12 h [9]: 4400 ng/mL
concentration at 24 h [10]: 3000 ng/mL
concentration at 4 h [11]: 900 ng/mL
concentration at 8 h [12]: 800 ng/mL
concentration at 12 h [13]: 800 ng/mL
concentration at 24 h [14]: 1100 ng/mL
concentration at 4 h [15]: 44600 ng/mL
concentration at 8 h [16]: 37900 ng/mL
concentration at 12 h [17]: 42700 ng/mL
concentration at 24 h [18]: 103000 ng/mL

C[C@@H](c1ncncc1F)[C@](O)(Cn1cncn1)c1ccc(F)cc1F [VORICONAZOLE]
Cmax [19]: 5300 ng/mL
Tmax [20]: 1.8 h
AUC(0-t) [21]: 39500 ng·h/mL
Vd [22]: 110 L
half-life [23]: 6.9 h
concentration at 4 h [24]: 5300 ng/mL
concentration at 8 h [25]: 1700 ng/mL
concentration at 12 h [26]: 2200 ng/mL
concentration at 4 h [27]: 48300 ng/mL
concentration at 8 h [28]: 10100 ng/mL
concentration at 12 h [29]: 17200 ng/mL
concentration at 4 h [30]: 20600 ng/mL
concentration at 8 h [31]: 10300 ng/mL
concentration at 12 h [32]: 14400 ng/mL
